Three compounds from ChEMBL document CHEMBL1130166, “Synthesis and pharmacological characterization of 3-[2-((3aR,9bR)-cis-6-methoxy-2,3,3a,4,5,9b-hexahydro-1H-benz[e] isoindol-2-yl)ethyl]pyrido-[3',4':4,5]thieno[3,2-d]pyrimidine-2,4 (1H,3H)-dione (A-131701): a uroselective alpha 1A adrenoceptor antagonist for the symptomatic treatment of benign …” (J Med Chem, 1997) can be followed below.

Test [1] has as its target T1, Alpha-1B adrenergic receptor (Rattus norvegicus, UniProt P15823).
T1 sequence (P15823 whole entry): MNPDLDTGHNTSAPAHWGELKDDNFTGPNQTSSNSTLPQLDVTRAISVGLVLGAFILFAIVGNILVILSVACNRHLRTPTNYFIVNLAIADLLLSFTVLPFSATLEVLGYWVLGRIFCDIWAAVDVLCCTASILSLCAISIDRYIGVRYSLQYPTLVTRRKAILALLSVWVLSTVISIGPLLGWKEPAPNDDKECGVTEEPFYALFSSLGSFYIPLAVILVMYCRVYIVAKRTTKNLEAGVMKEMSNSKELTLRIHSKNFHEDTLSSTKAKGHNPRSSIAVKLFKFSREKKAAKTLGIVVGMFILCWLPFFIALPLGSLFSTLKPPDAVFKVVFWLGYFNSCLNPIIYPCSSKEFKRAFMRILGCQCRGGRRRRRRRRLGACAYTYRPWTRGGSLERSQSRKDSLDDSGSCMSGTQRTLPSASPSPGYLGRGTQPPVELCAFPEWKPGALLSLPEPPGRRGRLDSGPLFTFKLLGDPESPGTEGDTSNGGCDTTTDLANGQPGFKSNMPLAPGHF
In words: In vitro antagonism against Alpha-1B adrenergic receptor using phenylephrine (PE) challenge in rat spleen. It is filed as functional, tissue-based. The following applies: read-out: pA2 (converted). The gist of the method: (§1)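 Agonist concentration-response curves were run on the isolated tissue, then repeated in the presence of increasing concentrations of antagonist. pA2 was obtained by Schild analysis.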

The target of test [2] is T2, Alpha-2A adrenergic receptor (Homo sapiens, UniProt P08913).
T2 sequence (P08913 whole entry): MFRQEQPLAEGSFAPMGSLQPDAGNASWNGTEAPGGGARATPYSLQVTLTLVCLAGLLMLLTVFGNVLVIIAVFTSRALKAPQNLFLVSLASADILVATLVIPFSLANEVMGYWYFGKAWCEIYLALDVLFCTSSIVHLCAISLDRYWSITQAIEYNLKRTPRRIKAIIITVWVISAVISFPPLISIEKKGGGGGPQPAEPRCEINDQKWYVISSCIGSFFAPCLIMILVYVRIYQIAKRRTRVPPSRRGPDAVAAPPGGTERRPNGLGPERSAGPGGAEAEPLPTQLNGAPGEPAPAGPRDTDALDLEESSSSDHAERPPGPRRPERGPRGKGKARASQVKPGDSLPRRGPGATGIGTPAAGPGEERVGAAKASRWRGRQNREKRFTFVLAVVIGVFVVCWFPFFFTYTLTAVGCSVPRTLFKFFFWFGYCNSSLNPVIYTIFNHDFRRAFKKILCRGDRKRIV
The test is described as follows: Binding affinity against human adrenergic receptor subtype Alpha-2A adrenergic receptor using [3H]rauwolscine as radioligand.

The target in test [3] is T3, Alpha-1B adrenergic receptor (Homo sapiens, UniProt P35368).
T3 sequence (P35368 whole entry): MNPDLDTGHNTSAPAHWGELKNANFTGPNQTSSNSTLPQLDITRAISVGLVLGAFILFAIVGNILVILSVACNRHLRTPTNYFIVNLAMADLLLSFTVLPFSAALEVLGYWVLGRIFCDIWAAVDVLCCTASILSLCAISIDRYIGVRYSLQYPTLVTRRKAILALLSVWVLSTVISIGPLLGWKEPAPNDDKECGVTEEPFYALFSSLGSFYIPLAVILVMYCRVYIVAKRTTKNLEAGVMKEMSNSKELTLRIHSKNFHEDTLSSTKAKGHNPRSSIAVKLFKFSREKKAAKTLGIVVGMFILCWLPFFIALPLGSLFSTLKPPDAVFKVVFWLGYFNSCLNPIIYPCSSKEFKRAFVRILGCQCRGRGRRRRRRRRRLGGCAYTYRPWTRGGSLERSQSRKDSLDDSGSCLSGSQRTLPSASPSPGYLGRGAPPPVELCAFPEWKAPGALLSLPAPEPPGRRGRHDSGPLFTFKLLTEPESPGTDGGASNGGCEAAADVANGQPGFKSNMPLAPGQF
The test is described as follows: Binding affinity against human adrenergic receptor subtype Alpha-1B adrenergic receptor using [3H]prazosin as radioligand.

Test [4] concerns the target T4, Alpha-2C adrenergic receptor (Homo sapiens, UniProt P18825).
T4 sequence (P18825 whole entry): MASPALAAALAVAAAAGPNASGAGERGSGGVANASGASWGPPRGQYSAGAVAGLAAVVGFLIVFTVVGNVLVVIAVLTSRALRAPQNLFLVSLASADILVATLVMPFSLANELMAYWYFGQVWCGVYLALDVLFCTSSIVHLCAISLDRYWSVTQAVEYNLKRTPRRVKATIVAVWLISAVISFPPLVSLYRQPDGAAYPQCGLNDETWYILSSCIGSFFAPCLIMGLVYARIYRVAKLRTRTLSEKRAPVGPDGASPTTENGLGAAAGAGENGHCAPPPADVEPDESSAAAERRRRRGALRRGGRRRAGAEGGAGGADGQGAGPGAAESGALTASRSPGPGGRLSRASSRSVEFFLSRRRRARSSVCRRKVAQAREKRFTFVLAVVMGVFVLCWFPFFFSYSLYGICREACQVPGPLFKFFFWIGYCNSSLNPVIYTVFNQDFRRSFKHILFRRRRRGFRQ
In words: Binding affinity against human Alpha-2C adrenergic receptor using [3H]rauwolscine as radioligand.

The target in test [5] is T5, Alpha-2B adrenergic receptor (Rattus norvegicus, UniProt P19328).
T5 sequence (P19328 whole entry): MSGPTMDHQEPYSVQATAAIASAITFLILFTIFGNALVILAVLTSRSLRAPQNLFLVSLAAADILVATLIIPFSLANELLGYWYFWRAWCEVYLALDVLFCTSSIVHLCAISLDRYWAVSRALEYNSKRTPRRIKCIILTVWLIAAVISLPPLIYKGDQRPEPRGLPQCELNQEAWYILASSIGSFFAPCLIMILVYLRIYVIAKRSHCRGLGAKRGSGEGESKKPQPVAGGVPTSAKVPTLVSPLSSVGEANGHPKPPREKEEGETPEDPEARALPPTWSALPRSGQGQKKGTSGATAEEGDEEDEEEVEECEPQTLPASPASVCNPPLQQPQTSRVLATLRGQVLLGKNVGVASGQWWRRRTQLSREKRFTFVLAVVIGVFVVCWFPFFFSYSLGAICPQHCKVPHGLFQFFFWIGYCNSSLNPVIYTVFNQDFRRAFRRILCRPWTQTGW
In words: Binding affinity against rat Alpha-2B adrenergic receptor using [3H]rauwolscine as radioligand.

The target in test [6] is T6, Alpha-1D adrenergic receptor (Homo sapiens, UniProt P25100).
T6 sequence (P25100 whole entry): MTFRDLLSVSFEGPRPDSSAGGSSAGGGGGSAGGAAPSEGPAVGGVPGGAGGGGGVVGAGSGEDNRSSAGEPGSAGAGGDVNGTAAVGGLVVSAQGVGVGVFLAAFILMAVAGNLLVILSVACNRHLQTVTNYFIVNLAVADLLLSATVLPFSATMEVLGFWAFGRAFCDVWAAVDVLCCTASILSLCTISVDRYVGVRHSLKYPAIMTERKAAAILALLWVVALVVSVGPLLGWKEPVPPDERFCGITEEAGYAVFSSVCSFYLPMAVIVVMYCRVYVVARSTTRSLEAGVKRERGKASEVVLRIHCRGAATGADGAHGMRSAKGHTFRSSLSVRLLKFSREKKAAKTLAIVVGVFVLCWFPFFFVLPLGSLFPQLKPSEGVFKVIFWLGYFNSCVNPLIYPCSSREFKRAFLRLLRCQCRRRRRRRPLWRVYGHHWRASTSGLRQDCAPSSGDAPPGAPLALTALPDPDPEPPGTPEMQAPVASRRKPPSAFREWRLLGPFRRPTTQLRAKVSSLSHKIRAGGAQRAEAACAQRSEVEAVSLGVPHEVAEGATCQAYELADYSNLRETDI
In words: Binding affinity against human adrenergic receptor subtype Alpha-1D adrenergic receptor using [3H]prazosin as radioligand.

A further test relates to Rattus norvegicus. The test is described as follows: Compound was tested for selectivity in a challenge spontaneously hypertensive rat (SHR) model using an ascending iv dose paradigm.
Test [7] concerns the target T7, 5-hydroxytryptamine receptor 1F (Rattus norvegicus, UniProt P30940).
T7 sequence (P30940 whole entry): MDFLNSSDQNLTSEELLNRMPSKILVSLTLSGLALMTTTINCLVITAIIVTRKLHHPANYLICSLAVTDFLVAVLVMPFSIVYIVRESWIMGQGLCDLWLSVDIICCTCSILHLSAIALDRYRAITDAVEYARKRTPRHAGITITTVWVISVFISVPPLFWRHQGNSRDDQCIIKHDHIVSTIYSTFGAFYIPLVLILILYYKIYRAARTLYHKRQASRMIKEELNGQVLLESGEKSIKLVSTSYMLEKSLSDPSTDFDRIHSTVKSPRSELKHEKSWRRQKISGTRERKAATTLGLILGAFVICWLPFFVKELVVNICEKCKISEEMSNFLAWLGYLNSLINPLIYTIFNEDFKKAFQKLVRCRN
In words: Binding affinity against 5-hydroxytryptamine 1 receptor using [3H]5-HT as radioligand.

For test [8], the target named is 5-hydroxytryptamine receptor 2A (Bos taurus, UniProt Q75Z89). The test is described as follows: Binding affinity against 5-hydroxytryptamine 2 receptor using [3H]ketanserin as radioligand.
5-hydroxytryptamine receptor 2A, sequence (Q75Z89 whole entry): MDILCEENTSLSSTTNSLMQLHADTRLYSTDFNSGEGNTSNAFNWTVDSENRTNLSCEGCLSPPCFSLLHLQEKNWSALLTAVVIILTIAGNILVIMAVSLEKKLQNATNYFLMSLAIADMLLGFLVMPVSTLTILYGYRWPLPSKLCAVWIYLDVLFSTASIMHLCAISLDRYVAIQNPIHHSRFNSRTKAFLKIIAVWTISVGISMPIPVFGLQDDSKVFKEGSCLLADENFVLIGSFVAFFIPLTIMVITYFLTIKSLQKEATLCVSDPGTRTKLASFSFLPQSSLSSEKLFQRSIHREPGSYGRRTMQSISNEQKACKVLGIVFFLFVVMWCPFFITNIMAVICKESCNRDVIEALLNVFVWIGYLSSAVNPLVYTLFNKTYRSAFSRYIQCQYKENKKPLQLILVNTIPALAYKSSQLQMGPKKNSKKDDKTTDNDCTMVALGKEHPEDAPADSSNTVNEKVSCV
For test [9], the target named is T8, Alpha-1D adrenergic receptor (Rattus norvegicus, UniProt P23944).
T8 sequence (P23944 whole entry): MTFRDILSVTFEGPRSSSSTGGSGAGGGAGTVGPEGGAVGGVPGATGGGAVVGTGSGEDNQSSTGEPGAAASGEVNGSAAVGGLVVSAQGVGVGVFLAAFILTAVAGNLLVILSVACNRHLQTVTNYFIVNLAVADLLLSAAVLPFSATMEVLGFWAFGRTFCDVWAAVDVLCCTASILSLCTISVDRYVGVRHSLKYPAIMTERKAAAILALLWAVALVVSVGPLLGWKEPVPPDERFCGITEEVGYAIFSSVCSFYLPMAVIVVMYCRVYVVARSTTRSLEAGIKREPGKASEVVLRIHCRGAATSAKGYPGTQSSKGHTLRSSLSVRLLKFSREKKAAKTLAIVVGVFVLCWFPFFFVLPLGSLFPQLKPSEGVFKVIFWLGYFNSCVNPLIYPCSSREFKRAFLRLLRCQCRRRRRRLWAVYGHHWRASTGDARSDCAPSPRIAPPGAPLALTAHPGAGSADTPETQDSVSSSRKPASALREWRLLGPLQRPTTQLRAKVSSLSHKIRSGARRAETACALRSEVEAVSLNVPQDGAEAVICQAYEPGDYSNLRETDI
The test is described as follows: In vitro antagonism against Alpha-1D adrenergic receptor using phenylephrine (PE) challenge in rat aorta. Conditions: read-out: pA2 (converted). It counts as functional, tissue-based. The procedure, abridged: as §1

For test [10], the target named is Beta-1 adrenergic receptor (Homo sapiens, UniProt P08588). The test is described as follows: Binding affinity against Beta-1 adrenergic receptor using [3H]DHA as radioligand.
Beta-1 adrenergic receptor, sequence (P08588 whole entry): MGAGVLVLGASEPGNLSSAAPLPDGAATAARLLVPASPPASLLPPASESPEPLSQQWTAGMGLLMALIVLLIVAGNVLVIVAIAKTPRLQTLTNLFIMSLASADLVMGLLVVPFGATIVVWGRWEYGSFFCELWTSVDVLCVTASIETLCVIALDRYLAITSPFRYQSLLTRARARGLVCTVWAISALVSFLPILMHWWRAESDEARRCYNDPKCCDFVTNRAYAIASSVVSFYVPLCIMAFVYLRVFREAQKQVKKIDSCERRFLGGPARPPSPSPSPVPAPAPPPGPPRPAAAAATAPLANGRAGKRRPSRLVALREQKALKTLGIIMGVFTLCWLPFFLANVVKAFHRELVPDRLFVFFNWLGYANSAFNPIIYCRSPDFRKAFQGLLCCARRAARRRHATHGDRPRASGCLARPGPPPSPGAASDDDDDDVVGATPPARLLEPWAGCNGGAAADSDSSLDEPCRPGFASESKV
The target in test [11] is Beta-2 adrenergic receptor (Homo sapiens, UniProt P07550). The test is described as follows: Binding affinity against adrenergic receptor subtype Beta-2 adrenergic receptor using [3H]DHA as radioligand.
Beta-2 adrenergic receptor, sequence (P07550 whole entry): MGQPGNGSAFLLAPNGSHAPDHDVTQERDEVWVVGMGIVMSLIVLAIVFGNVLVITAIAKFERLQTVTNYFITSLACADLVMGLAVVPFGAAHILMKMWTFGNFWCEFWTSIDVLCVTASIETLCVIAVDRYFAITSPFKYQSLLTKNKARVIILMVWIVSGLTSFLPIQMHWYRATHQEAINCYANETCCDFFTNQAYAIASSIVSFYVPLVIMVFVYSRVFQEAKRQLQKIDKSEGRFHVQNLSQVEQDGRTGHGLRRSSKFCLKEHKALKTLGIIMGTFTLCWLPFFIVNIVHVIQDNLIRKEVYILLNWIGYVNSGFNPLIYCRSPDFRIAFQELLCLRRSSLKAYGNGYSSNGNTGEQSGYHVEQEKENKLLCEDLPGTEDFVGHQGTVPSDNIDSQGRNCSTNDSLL
For another test, the target named is D(1A) dopamine receptor (Mus musculus, UniProt Q61616). The test is described as follows: Binding affinity against Dopamine receptor D1 using [3H]SCH-23390 as radioligand.
D(1A) dopamine receptor, sequence (Q61616 whole entry): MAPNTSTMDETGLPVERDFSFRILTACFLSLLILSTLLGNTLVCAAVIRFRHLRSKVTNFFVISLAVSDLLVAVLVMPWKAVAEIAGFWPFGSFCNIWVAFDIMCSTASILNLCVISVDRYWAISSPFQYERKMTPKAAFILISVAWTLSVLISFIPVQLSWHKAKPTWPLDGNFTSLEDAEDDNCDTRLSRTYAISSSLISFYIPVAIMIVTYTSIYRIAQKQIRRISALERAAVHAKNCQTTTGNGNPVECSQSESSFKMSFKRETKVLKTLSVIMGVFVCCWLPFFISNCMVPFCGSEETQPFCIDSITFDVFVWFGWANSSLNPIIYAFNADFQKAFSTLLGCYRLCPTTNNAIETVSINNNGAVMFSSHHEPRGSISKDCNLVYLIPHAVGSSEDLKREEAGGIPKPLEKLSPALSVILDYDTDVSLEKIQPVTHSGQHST
A further test addresses D(2) dopamine receptor (Homo sapiens, UniProt P14416). In words: Binding affinity against Dopamine receptor D2 using [3H]spiroperidol as radioligand.

D(2) dopamine receptor, sequence (P14416 whole entry): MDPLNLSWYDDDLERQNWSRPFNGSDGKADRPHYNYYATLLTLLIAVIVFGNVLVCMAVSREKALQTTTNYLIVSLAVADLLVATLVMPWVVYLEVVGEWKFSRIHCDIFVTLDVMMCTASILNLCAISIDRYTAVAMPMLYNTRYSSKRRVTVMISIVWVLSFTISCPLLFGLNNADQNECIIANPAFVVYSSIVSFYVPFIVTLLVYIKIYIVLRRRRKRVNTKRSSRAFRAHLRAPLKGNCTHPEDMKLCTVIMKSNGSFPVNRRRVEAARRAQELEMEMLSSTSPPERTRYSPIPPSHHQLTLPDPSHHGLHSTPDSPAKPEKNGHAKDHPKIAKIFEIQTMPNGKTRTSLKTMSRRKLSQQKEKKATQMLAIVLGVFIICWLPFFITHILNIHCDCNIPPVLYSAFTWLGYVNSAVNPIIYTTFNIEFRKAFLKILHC

Broadly, the Ki is the equilibrium dissociation constant of an inhibitor or competing ligand from its target. A higher Ki goes with lower affinity. For the compound `CCOc1ccccc1OCCN[C@H](C)Cc1ccc(OC)c(S(N)(=O)=O)c1` [TAMSULOSIN], in test [1], the Kb is 0.204 nM. In addition, the Ki in [2] worked out at 13.4 nM; in test [3], 0.61 nM; in [4], 7.9 nM; in [5], 6.8 nM; in test [6], 0.058 nM. The same compound gave a pED50 in the test with Rattus norvegicus of 7.33.
`COc1cccc2c1CC[C@H]1CN(CCn3c(=O)[nH]c4c(sc5cccnc54)c3=O)C[C@@H]21`: the Ki came out at 3380 nM in [7]; 83 nM in test [8]; 10600 nM in [10]; 94.9 nM in test [2]; 6.95 nM in test [3]; 16.6 nM in test [4]. Moreover, the inhibitory constant (Ki) in test [5] turned out to be 13.1 nM; in [11] it was 3870 nM; at D(1A) dopamine receptor, 717 nM; on D(2) dopamine receptor, 19.7 nM; in test [6], 0.97 nM. Also, the Kb in test [9] is 0.776 nM; in test [1], 12.9 nM. Also, in the test with Rattus norvegicus, the pED50 is 5.33.
Consider `COc1cc2nc(N3CCN(C(=O)C4CCCO4)CC3)nc(N)c2cc1OC` (stereo not given) [TERAZOSIN], for which the figures for the inhibition constant Ki in test [2], in test [5] and in [6] were 1500 nM, 7.7 nM and 0.85 nM, respectively. In the test on Rattus norvegicus, the pED50 amounted to 6.64.
